Measured values gathered from unrelated publications.
Each line is one published result; the experiments were not run side by side.
Target: Protein-tyrosine kinase 2-beta (PTK2B, Homo sapiens, UniProt Q14289)

| SMILES | assay | conditions | quantity | result |
| --- | --- | --- | --- | --- |
| CN1CC(Oc2cnc(C#N)cc2-c2ccn3nc(NC(=O)C4CC4)cc3c2)C1 | enzyme activity, inhibitor | 1 µM | inhibition | 6% |
| COc1cc2ncnc(Nc3ccc(Oc4ccccc4)cc3C)c2cc1OC | enzyme activity, inhibitor | 1 µM | inhibition | 3% |
| Cc1sc(C(=O)NC2COC2)cc1-n1cc(NC(=O)Nc2c(F)cccc2Cl)cn1 | enzyme activity, inhibitor | 10 µM | remaining activity | 104% |
| Cc1cc(NC(=O)c2cccc3cc(-c4cccc5[nH]nc(N)c45)ccc23)ccc1F | enzyme activity, inhibitor | 0.1 µM | activity vs control | 113% |
| CNC(=O)c1cc(Oc2ccc(NC(=O)Nc3ccc(Cl)c(C(F)(F)F)c3)cc2)ccn1 | enzyme activity, inhibitor | 0.3 µM | inhibition | -3% |
| O=c1nc(-c2ccccn2)sc2ccccc12 | cell-free assay, competition with immobilised ligand | 1 µM | remaining binding | 100% |
| CC(C)(C)c1nc2c(s1)c1nc(N)ncc1c1ccc(NS(=O)(=O)c3c(F)cccc3F)c(F)c12 | enzyme activity, inhibitor, radiometric | 1 µM | remaining activity | 91% |
| CN([C@@H]1CCc2c(CC(=O)O)c3cc(S(C)(=O)=O)ccc3n2C1)S(=O)(=O)c1ccc(F)cc1 | cell-free assay, competition with immobilised ligand | 1 µM | remaining binding | 100% |
| Cc1ccc(Nc2nccc(N(C)c3ccc4c(C)n(C)nc4c3)n2)cc1S(N)(=O)=O | enzyme activity, inhibitor | 10 µM | inhibition | 81% |
| CCCS(=O)(=O)Nc1ccc(F)c(C(=O)c2c[nH]c3ncc(-c4ccc(Cl)cc4)cc23)c1F | enzyme activity, inhibitor | 1 µM | inhibition | < 10% |
| Cc1cnc(NC2CCOCC2)nc1-n1cnc(C(=O)NC(CN)c2cc(F)cc(Cl)c2)c1 (stereo not shown) | enzyme activity, inhibitor, radiometric | 1 µM | remaining activity | 99% |
| Cc1noc([C@H]2C[C@@H](c3ccc(C(F)(F)F)cc3)CN(C(=O)N3CCS(=O)(=O)C3)C2)n1 | cell-free assay, competition with immobilised ligand | 1 µM | remaining binding | 100% |
| N#CCCc1ccc2c(c1)-c1[nH]c3ccc([N+](=O)[O-])cc3c1CC(=O)N2 | cell-free assay | 0.5 µM | remaining signal | 62.9% |
| Cc1nc(Cc2cccc(C(F)(F)F)c2)sc1-c1ccc(C(N)=O)nc1 | cell-free assay, competition with immobilised ligand | 1 µM | remaining binding | 100% |
| CCN(CC)CCNC(=O)c1c(C)[nH]c(/C=C2\C(=O)Nc3ccc(F)cc32)c1C | enzyme activity, inhibitor | 0.1 µM | remaining activity | 86% |
| O=C(Nc1ccc(Oc2ccc(F)cc2)cc1)N1CCc2ncccc2[C@H]1c1ccc(F)cc1 | cell-free assay, competition with immobilised ligand | 1 µM | remaining binding | 89% |
| COc1cc2c(Nc3ccc(Br)cc3F)ncnc2cc1OCC1CCN(C)CC1 | cell-free assay | 0.5 µM | remaining signal | 99.5% |
| CNC(=O)c1ccc(Nc2ncc(C(F)(F)F)c(NCc3nccnc3N(C)S(C)(=O)=O)n2)cc1 | binding, competition with immobilised ligand | 1 µM | remaining binding | 8.3% |
| COc1cc2c(N3CCN(C(=O)Nc4ccc(OC(C)C)cc4)CC3)ncnc2cc1OCCCN1CCCCC1 | cell-free assay | 0.5 µM | remaining signal | 99.3% |
